Data from ChEMBL document CHEMBL1926621, “New potent 5-HT(2A) receptor ligands containing an N'-cyanopicolinamidine nucleus: Synthesis and in vitro pharmacological evaluation” (Eur J Med Chem, 2012).

Assays:
[1] = biological target: D(2) dopamine receptor (Rattus norvegicus, UniProt P61169); experiment: Displacement of [3H]spiperone from rat corpora striatum dopamine D2 receptor after 15 mins by liquid scintillation counting; details: read-out: Ki
In short: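 Corpora striata membranes in Tris-HCl buffer containing NaCl, KCl, CaCl2, MgCl2, ascorbic acid and pargyline. [3H]spiperone 0.4 nM final, 3 mg fresh tissue, incubated 15 min at 37 °C. GF/B filtration, scintillation counting. Six concentrations in triplicate. IC50 converted to Ki via Cheng-Prusoff.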

[2] = biological target: D(1A) dopamine receptor (Rattus norvegicus, UniProt P18901); experiment: Displacement of [3H]SCH-23390 from rat corpora striatum dopamine D1 receptor after 15 mins by liquid scintillation counting; details: read-out: Ki
In short: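 Rat corpora striata homogenized in 50 mM Tris-HCl pH 7.7, spun twice at 50,000 g. Resuspended in Tris-HCl with NaCl, KCl, CaCl2, MgCl2, ascorbic acid and pargyline. 0.4 nM [3H]SCH-23390 final, 3 mg fresh tissue, 15 min at 37 °C. Nonspecific binding with piflutixol. Ki by Cheng-Prusoff from triplicate six-point curves.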

[3] = biological target: T1, 5-hydroxytryptamine receptor 2C (Rattus norvegicus, UniProt P08909); experiment: Displacement of [3H]mesulergine from Sprague-Dawley rat brain cortex serotonin 5-HT2C receptor after 15 mins by liquid scintillation counting in presence of 5-HT2A blocker, spiperone
T1 sequence (P08909 whole entry): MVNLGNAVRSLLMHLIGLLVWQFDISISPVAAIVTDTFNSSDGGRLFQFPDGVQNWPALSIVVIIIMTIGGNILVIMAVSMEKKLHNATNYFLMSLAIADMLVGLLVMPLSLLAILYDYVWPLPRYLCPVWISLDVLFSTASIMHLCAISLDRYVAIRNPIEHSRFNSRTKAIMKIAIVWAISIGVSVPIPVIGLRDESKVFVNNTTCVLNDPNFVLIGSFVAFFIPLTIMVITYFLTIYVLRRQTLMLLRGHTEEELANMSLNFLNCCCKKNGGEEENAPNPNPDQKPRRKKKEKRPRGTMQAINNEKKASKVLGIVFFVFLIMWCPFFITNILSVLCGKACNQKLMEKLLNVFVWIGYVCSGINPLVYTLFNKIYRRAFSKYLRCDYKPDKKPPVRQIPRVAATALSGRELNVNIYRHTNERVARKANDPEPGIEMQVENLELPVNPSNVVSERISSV
In short: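 Male Sprague-Dawley rat frontal cortex membranes (Tris-HCl/EDTA/MgCl2 pH 7.4, ascorbate, pargyline). 100 nM spiperone in all tubes to block 5-HT2A sites. Mianserin defined nonspecific binding. 15 min at 37 °C, PEI-soaked glass fibre filtration. Six compound concentrations in triplicate. Ki by Cheng-Prusoff.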

[4] = biological target: T2, 5-hydroxytryptamine receptor 1A (Rattus norvegicus, UniProt P19327); experiment: Displacement of [3H]-8-OH-DPAT from Sprague-Dawley rat brain cortex serotonin 5-HT1A receptor after 30 mins by liquid scintillation counting; details: read-out: Ki
T2 sequence (P19327 whole entry): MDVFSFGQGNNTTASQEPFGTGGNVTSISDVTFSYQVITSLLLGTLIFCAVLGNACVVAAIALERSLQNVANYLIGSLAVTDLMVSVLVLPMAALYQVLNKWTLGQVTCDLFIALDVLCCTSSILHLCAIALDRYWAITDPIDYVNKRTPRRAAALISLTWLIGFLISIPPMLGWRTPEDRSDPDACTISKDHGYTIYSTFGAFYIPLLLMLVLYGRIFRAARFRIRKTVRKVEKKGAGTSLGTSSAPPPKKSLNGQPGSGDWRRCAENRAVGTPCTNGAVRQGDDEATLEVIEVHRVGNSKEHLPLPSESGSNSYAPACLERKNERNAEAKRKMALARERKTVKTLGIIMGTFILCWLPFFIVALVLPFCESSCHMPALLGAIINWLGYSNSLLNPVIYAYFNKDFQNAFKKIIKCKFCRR
In short: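 Male Sprague-Dawley rat (180-220 g) cerebral cortex homogenized in 50 mM Tris-HCl pH 7.7, spun 50,000 g. [3H]-8-OH-DPAT 0.1 nM final, 30 min at 37 °C, GF/B filtration. Test compounds in ethanol or 5% DMSO, six concentrations in triplicate. IC50 by curve fitting, Ki by Cheng-Prusoff using Scatchard-derived KD.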

Chain of D(1A) dopamine receptor (P18901 whole entry): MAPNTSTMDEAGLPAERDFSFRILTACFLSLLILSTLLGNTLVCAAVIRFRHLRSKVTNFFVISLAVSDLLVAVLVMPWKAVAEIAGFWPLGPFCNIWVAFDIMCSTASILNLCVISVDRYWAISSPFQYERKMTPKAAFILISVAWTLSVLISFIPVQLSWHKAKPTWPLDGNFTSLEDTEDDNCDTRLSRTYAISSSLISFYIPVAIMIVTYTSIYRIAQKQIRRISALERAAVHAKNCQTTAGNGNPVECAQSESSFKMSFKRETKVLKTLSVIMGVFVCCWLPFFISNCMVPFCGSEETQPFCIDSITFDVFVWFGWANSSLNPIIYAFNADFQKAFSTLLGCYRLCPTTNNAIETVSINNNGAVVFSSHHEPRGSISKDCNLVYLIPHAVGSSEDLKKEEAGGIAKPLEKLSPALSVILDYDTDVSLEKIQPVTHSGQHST
Chain of D(2) dopamine receptor (P61169 whole entry): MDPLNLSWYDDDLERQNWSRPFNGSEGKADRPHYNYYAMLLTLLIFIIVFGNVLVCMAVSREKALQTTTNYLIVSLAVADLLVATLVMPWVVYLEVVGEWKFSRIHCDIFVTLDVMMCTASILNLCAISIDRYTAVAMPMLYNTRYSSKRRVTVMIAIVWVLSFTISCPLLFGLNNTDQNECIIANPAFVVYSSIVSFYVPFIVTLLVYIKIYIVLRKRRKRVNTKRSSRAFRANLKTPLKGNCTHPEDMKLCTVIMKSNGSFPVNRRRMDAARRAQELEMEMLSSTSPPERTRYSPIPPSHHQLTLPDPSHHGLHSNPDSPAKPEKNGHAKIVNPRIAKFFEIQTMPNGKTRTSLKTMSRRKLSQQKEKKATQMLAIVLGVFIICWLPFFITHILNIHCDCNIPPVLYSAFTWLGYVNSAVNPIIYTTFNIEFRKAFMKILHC

## COc1ccccc1N1CCN(CCCN/C(=N\C#N)c2ccccn2)CC1
[1]
  Ki: > 10 µM
[2]
  Ki: > 10 µM
[3]; read-out: Ki
  Ki: 1.61 nM
[4]
  Ki: 4.68 nM

## N#C/N=C(\NCCCN1CCN(c2ccccn2)CC1)c1ccccn1
[1]
  Ki: > 10 µM
[2]
  Ki: > 10 µM
[3]; read-out: Ki
  Ki: > 10000 nM
[4]
  Ki: 30.6 nM

## CCOc1ccccc1N1CCN(CCCN/C(=N\C#N)c2ccccn2)CC1
[1]
  Ki: > 10 µM
[2]
  Ki: 0.0524 µM
[3]
  Ki: Not Active
[4]
  Ki: 17.2 nM

## N#C/N=C(\NCCCN1CCN(c2ncccn2)CC1)c1ccccn1
[1]
  Ki: > 10 µM
[2]
  Ki: > 10 µM
[3]; read-out: Ki
  Ki: 22.5 nM
[4]
  Ki: 3080 nM

## N#C/N=C(\NCCCN1CCN(c2cccc(C(F)(F)F)c2)CC1)c1ccccn1
[1]
  Ki: 0.0837 µM
[2]
  Ki: > 10 µM
[3]; read-out: Ki
  Ki: 1.81 nM
[4]
  Ki: 1.31 nM

## Cc1cccc(N2CCN(CCCN/C(=N\C#N)c3ccccn3)CC2)c1C
[1]
  Ki: > 10 µM
[2]
  Ki: > 10 µM
[3]; read-out: Ki
  Ki: 29.7 nM
[4]
  Ki: 30 nM
